Source: ChEMBL document CHEMBL4840303, “Design, synthesis, biological evaluation and pharmacophore model analysis of novel tetrahydropyrrolo[3,4-c]pyrazol derivatives as potential TRKs inhibitors” (Eur J Med Chem, 2021)

Columns and labels:
[1] = Tmax in Sprague dawley rat at 3 mg/kg, po; type: ADME, organism-based; conditions: in vivo
In short: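 Male/female status not given; SD rats (n = 3 per group) dosed orally at 3 mg/kg as a single dose. Blood taken into heparin tubes at set time points and centrifuged at 4 °C. Plasma levels quantified by LC-MS/MS; noncompartmental parameters fitted.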

KM12 [2] = assay: Induction of apoptosis in human KM12 cells assessed as viable cells at 62.5 nM measured after 48 hrs by AnnexinV-FITC/PI staining based flowcytometry assay relative to control; type: functional; conditions: read-out: Activity
In short: (§1)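 10^5 cells in Annexin V binding buffer stained with FITC-Annexin V and PI for 10 min at room temperature in the dark, diluted with PBS and analysed by flow cytometry (FITC 494/518 nm, PI 535/617 nm).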

KM12 [3] = assay: Cell cycle arrest in human KM12 cells assessed as accumulation of cells at S phase at 250 nM measured after 48 hrs by AnnexinV-FITC/PI staining based flowcytometry method relative to control; type: functional
KM12 [4] = assay: Cell cycle arrest in human KM12 cells assessed as accumulation of cells at greater G1 phase at 62.5 nM measured after 48 hrs by AnnexinV-FITC/PI staining based flowcytometry method relative to control; type: functional
[5] = biological target: RAF proto-oncogene serine/threonine-protein kinase (Homo sapiens) (UniProt P04049); assay: Inhibition of recombinant GST-tagged human RAF1 expressed in baculovirus expression system at 1 uM measured by select screen assay relative to control
In short: (§2)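 Single-concentration profiling at 1.0 µM in a 28-kinase SelectScreen panel; percent inhibition reported.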

[6] = MRT in Sprague dawley rat at 1 mg/kg, iv; type: ADME, organism-based; conditions: in vivo
In short: (§3)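 Male-unspecified SD rats, n = 3 per group, single i.v. dose 1 mg/kg or oral 3 mg/kg. Blood drawn into heparin tubes at set times, centrifuged at 4 °C, plasma quantified by LC-MS/MS; noncompartmental parameters fitted.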

KM12 [7] = assay: Cell cycle arrest in human KM12 cells assessed as accumulation of cells at greater G1 phase at 250 nM measured after 48 hrs by AnnexinV-FITC/PI staining based flowcytometry method relative to control; type: functional
[8] = Stability in human liver microsomes assessed as compound remaining in presence of NADPH at 100 uM measured after 60 mins by LC-MS/MS analysis; type: ADME, Microsome; conditions: read-out: Stability
In short: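 Human liver microsomes diluted to 0.59 mg/mL working solution in 100 mM potassium phosphate, prewarmed 10 min at 37 °C; compound added from a 100 µM working solution. NADPH (in 10 mM MgCl2) added to one plate, buffer instead in no-cofactor control. Incubated at 37 °C, quenched at 5, 15, 30, 45, 60 min, centrifuged, analysed by LC-MS/MS.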

[9] = biological target: Hepatocyte growth factor receptor (Homo sapiens) (UniProt P08581); assay: Inhibition of recombinant His-tagged human MET expressed in baculovirus expression system at 1 uM measured by select screen assay relative to control; in short: as §2
[10] = Cmax in Sprague dawley rat at 3 mg/kg, po; type: ADME, organism-based; design: route oral, dose 3 mg/kg; conditions: in vivo
In short: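 Blood was collected into heparin tubes at specified time points and centrifuged at once (4 °C, 4000 rpm, 20 min). Plasma levels were quantified by LC-MS/MS. Parameters came from noncompartmental analysis.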

[11] = biological target: Serine/threonine-protein kinase PLK4 (Homo sapiens) (UniProt O00444); assay: Inhibition of recombinant GST-tagged human PLK4 expressed in baculovirus expression system at 1 uM measured by select screen assay relative to control; in short: as §2
KM12 [12] = assay: Cell cycle arrest in human KM12 cells assessed as accumulation of cells at G1 phase at 1000 nM measured after 48 hrs by AnnexinV-FITC/PI staining based flowcytometry method relative to control; type: functional
KM12 [13] = assay: Cell cycle arrest in human KM12 cells assessed as accumulation of cells at less G1 phase at 62.5 nM measured after 48 hrs by AnnexinV-FITC/PI staining based flowcytometry method relative to control; type: functional
KM12 [14] = assay: Cell cycle arrest in human KM12 cells assessed as accumulation of cells at greater G1 phase at 1000 nM measured after 48 hrs by AnnexinV-FITC/PI staining based flowcytometry method relative to control; type: functional
[15] = biological target: High affinity nerve growth factor receptor (Homo sapiens, UniProt P04629); assay: Inhibition of recombinant His-tagged human TRKA expressed in baculovirus expression system at 1 uM measured by select screen assay relative to control; in short: as §2
[16] = Oral bioavailability in Sprague dawley rat at 3 mg/kg; type: ADME, organism-based; conditions: in vivo; in short: as §3
[17] = biological target: Serine/threonine-protein kinase B-raf (Homo sapiens) (UniProt P15056); assay: Inhibition of recombinant GST-tagged human full length BRAF expressed in baculovirus expression system at 1 uM measured by select screen assay relative to control; in short: as §2
[18] = MRT in Sprague dawley rat at 3 mg/kg, po; type: ADME, organism-based; conditions: in vivo; in short: as §3
CYP3A4 = CYP3A4 (Homo sapiens, UniProt P08684); assay: Inhibition of CYP3A4 in human liver microsomes at 10 uM preincubated for 10 mins followed by addition of NADPH and measured after 15 mins by LC-MS/MS analysis; type: ADME
In short: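 Pooled human liver microsomes (0.253 mg/mL) with test compound at 10 µM and probe substrates: phenacetin (CYP1A2), diclofenac (CYP2C9), S-mephenytoin (CYP2C19), dextromethorphan (CYP2D6), midazolam (CYP3A4). 10 min preincubation at 37 °C, NADPH-regenerating system added, 15 min at 37 °C. Stopped with cold acetonitrile containing tolbutamide/labetalol internal standards, centrifuged, supernatant read by LC-MS/MS; % inhibition.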

[19] = Stability in human plasma assessed as compound remaining incubated for 60 mins by LC-MS/MS analysis; type: ADME, cell-free; conditions: read-out: Stability
In short: (§4)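 Pooled frozen human plasma thawed at 37 °C, centrifuged to remove clots, pH adjusted to 7.4 if required. Spiked to 2 µM final (from 100 µM dosing solution), in duplicate, incubated at 37 °C in a water bath. Sampled at 0, 10, 30, 60 and 120 min, quenched with acetonitrile stop solution containing internal standards, centrifuged, and supernatant analysed by LC-MS/MS for percent remaining.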

[20] = biological target: Cyclin-dependent kinase 2 (Homo sapiens) (UniProt P24941); assay: Inhibition of recombinant His-tagged human full length CDK2 expressed in baculovirus expression system at 1 uM measured by select screen assay relative to control; in short: as §2
[21] = biological target: BDNF/NT-3 growth factors receptor (Homo sapiens, UniProt Q16620); assay: Inhibition of N-terminal GST-tagged human TRKB (456 to 822 residues) expressed in baculovirus infected Sf21 cells using TK as substrate in presence of ATP measured after 40 mins by HTRF assay
KM12 [22] = assay: Induction of apoptosis in human KM12 cells assessed as viable cells at 1000 nM measured after 48 hrs by AnnexinV-FITC/PI staining based flowcytometry assay relative to control; type: functional; conditions: read-out: Activity; in short: as §1
[23] = Stability in human plasma assessed as compound remaining incubated for 10 mins by LC-MS/MS analysis; type: ADME, cell-free; conditions: read-out: Stability; in short: as §4
KM12 [24] = assay: Induction of apoptosis in human KM12 cells assessed as late apoptotic cells at 250 nM measured after 48 hrs by AnnexinV-FITC/PI staining based flowcytometry assay relative to control; type: functional
In short: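 They were detached with trypsin, washed twice in PBS, and 10^5 cells were suspended in Annexin V binding buffer. Cells were stained with FITC-Annexin V and PI for 10 min at room temperature in the dark, diluted with PBS and analysed by flow cytometry.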

Sequence of High affinity nerve growth factor receptor (P04629 33-796 limits assumed): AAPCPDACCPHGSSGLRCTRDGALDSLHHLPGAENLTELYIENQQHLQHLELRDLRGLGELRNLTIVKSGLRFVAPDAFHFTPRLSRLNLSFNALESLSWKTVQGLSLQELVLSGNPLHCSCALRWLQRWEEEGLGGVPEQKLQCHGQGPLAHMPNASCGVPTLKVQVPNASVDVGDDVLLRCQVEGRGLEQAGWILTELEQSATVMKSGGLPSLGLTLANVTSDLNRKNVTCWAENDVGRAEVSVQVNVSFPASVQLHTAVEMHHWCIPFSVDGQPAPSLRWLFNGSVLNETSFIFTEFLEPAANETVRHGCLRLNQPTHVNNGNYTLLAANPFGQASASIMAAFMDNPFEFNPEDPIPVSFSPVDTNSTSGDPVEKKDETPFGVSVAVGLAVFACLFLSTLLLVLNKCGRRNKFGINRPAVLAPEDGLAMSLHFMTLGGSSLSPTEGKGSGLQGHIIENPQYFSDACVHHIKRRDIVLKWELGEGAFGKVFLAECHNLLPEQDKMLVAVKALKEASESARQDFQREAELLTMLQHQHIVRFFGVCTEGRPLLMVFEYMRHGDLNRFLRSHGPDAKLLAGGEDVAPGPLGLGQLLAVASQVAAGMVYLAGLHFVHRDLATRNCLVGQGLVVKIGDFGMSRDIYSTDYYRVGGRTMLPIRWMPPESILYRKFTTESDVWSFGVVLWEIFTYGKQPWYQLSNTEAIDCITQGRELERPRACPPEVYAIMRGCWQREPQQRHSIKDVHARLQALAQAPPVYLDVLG
Sequence of BDNF/NT-3 growth factors receptor (Q16620 whole entry, the tested form may be a part): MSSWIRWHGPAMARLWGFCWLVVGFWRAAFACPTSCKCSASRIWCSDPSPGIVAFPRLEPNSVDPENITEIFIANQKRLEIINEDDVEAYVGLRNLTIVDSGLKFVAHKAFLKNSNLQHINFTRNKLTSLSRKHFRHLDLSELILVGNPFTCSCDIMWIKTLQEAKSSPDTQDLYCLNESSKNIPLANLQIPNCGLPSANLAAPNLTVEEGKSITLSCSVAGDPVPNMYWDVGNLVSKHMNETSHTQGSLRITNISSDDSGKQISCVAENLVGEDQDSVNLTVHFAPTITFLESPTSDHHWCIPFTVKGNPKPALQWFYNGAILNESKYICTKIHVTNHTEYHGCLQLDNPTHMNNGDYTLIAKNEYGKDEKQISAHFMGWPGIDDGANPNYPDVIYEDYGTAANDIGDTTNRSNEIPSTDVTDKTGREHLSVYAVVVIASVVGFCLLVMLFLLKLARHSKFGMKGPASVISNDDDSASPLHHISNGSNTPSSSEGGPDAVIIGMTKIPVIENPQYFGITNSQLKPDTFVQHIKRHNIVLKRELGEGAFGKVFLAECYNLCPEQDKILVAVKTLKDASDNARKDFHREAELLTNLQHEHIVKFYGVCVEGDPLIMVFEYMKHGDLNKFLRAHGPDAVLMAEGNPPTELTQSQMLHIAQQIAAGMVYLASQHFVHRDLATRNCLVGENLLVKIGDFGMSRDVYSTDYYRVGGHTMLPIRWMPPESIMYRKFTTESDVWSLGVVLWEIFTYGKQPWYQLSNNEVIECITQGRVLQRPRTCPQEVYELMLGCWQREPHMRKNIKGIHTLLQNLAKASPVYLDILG
Sequence of CYP3A4 (P08684 whole entry): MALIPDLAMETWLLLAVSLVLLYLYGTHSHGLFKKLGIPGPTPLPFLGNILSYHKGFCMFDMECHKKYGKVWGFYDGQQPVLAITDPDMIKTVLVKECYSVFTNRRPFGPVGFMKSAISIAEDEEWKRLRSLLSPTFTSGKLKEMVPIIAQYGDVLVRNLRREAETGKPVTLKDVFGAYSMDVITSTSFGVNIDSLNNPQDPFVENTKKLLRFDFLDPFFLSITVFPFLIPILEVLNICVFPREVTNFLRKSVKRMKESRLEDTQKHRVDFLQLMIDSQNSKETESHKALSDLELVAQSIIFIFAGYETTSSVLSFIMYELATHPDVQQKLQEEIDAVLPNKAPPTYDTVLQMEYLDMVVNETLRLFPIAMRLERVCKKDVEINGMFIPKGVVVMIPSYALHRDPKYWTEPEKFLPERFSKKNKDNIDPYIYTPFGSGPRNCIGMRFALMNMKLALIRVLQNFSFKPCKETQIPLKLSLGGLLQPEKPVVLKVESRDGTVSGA
Sequence of Hepatocyte growth factor receptor (Homo sapiens) (P08581 whole entry): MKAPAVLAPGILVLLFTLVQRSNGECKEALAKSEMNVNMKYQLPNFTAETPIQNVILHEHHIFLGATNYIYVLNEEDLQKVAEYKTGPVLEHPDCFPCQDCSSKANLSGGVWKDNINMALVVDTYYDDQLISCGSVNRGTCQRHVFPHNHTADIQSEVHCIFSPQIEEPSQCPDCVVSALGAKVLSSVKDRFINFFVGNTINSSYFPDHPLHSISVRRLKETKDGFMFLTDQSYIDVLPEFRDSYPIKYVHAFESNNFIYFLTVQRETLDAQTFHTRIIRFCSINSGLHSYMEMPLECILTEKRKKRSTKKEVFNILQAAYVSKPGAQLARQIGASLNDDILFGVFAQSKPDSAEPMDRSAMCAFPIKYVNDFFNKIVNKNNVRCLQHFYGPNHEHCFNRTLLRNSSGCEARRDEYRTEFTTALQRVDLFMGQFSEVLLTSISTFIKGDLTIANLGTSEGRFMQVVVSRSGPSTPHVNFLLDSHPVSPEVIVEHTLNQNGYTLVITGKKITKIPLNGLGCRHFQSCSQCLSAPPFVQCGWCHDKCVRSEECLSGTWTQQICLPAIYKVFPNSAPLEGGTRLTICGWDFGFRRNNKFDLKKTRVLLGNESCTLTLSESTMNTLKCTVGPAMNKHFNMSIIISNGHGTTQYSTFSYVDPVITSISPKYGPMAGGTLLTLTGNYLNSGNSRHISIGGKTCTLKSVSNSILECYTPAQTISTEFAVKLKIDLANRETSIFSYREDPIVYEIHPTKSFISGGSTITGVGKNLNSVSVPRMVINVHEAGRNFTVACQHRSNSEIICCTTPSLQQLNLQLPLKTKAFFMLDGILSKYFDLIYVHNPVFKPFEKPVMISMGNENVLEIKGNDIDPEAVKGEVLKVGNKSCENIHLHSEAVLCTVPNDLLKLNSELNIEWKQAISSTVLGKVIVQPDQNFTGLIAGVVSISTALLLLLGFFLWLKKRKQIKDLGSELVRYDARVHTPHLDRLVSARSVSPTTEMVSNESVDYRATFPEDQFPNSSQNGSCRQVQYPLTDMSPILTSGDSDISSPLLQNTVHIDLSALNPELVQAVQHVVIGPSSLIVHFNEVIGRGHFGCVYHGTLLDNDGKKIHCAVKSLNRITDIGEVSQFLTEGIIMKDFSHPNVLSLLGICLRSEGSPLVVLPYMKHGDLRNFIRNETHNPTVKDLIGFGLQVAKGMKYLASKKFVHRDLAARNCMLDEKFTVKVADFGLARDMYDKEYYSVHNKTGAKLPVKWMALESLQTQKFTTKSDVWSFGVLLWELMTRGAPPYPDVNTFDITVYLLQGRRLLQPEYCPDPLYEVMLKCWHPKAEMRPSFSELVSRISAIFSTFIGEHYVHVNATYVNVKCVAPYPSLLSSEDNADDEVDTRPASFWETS
Sequence of Serine/threonine-protein kinase B-raf (Homo sapiens) (P15056 whole entry): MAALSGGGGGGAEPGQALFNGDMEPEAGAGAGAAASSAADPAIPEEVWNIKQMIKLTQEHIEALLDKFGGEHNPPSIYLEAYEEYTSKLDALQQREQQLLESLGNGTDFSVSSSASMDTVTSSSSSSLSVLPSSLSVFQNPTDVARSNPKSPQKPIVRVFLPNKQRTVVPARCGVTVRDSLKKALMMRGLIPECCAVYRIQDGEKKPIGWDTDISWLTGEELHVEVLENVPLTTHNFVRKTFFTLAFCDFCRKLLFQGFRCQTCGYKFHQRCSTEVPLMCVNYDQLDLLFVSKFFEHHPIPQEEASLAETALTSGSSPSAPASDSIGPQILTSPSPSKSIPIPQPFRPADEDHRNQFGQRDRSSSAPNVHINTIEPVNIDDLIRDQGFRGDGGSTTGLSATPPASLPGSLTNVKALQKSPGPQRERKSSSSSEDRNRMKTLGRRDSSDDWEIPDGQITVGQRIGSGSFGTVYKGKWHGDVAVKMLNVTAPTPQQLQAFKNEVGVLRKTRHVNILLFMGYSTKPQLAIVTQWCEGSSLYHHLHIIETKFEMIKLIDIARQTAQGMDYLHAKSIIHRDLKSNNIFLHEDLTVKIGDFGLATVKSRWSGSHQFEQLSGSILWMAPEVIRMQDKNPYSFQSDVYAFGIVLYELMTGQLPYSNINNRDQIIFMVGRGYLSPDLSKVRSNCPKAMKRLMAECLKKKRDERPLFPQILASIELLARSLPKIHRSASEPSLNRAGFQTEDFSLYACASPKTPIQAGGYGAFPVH
Sequence of RAF proto-oncogene serine/threonine-protein kinase (Homo sapiens) (P04049 whole entry): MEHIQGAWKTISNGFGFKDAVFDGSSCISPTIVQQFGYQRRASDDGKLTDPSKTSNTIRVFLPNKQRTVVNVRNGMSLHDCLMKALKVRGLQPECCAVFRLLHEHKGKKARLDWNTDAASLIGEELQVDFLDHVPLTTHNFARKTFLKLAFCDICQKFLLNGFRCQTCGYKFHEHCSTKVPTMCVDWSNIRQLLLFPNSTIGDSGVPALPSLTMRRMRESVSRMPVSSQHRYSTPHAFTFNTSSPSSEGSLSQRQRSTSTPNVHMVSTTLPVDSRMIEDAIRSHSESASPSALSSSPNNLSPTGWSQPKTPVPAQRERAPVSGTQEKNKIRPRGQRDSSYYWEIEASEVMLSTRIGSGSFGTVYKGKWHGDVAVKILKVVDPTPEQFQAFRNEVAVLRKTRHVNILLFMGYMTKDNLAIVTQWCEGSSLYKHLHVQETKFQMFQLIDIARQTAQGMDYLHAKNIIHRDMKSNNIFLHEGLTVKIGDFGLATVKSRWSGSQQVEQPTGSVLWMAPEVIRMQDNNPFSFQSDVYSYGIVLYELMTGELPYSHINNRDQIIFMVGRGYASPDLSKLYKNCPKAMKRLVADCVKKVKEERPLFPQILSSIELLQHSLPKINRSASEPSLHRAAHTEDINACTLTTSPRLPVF

CN1CCN(c2ccc(C(=O)Nc3n[nH]c4c3CN(Cc3cc(F)cc(F)c3)C4(C)C)cc2)CC1
Tmax [1]: 1.67 h | viability at 0.0625 µM (KM12 [2]): 70.5% | Activity (KM12 [3]): 8.17% | Activity (KM12 [4]): 4.25% | inhibition [5]: 11% | MRT [6]: 1.85 h | Activity (KM12 [7]): 1.26% | remaining at 1 h, 100 µM [8]: 22.4% | inhibition [9]: 6% | Cmax [10]: 603 ng/mL | inhibition [11]: 0% | Activity (KM12 [12]): 72.8% | Activity (KM12 [13]): 3.63% | Activity (KM12 [14]): 1.59% | inhibition [15]: 102% | bioavailability [16]: 44.3% | inhibition [17]: 3% | MRT [18]: 3.49 h | inhibition at 0.25 h, 10 µM (CYP3A4): 6.4% | remaining at 1 h [19]: 99.2% | inhibition [20]: 3% | IC50 [21]: 28 nM | viability at 1 µM (KM12 [22]): 23.7% | remaining at 10 min [23]: 96.8% | Activity (KM12 [24]): 36.84%
